High-throughput results deposited in PubChem BioAssay by several laboratories.
Only some compounds are listed: those with a hit (about 1.6% of all), similar ones and a draw of the others.
Vif inh: inhibitors of HIV Vif. HEK293T cells, Vif self-association by quenched fluorescence, imaging, 24 h. inhibition, % at 7.49 µM. 340,000 tested, 0.35% active; in the data active = inhibition above about 50%, passing the limit was not always enough
SR-BI DiI inh: mouse SR-BI HDL lipid transfer inhibition. Q61009. ldlA[mSR-BI] CHO cells, DiI-HDL uptake fluorescence, 3 h. inhibition, % at 12.5 µM. 320,000 tested, 0.96% active;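 active = mean replicate inhibition of at least 70% and a set share of replicates each scoring 70 or more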
Target sequence (Q61009 whole entry, looked up): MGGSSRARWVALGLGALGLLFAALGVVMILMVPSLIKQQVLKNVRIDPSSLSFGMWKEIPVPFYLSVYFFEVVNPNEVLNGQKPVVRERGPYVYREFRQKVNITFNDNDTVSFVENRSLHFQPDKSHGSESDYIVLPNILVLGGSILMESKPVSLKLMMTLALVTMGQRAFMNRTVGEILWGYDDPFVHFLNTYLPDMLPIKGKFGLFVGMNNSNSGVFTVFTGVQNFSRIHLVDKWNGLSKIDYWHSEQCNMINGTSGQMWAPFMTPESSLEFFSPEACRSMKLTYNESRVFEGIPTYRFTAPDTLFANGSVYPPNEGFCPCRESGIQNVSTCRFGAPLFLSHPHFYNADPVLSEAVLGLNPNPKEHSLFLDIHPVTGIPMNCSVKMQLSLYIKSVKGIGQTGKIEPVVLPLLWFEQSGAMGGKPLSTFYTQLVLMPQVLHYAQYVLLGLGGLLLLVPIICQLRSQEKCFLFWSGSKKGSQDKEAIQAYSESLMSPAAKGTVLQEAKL
Bfl-1 A1 inh: inhibitors of the anti-apoptotic protein A1, read as caspase activation | MEF A1-2A-BIM cells, Caspase-Glo 3/7 luminescence, 3 h; percent of clofoctol response, vehicle zero | caspase activation, % (concentration not given with the values) | 330,000 tested, 0.066% active;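 active = over half of replicate activation scores above 10%, or exactly half above 10 with the replicate mean above 10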
TAG inh: reduces triacylglycerol accumulation in H9c2 cells; inhibition, % at 12.5 µM; AID 651582; 230,000 tested, 0.66% active; Nile Red lipid (TAG) fluorescence; cells loaded with 200 µM oleic acid;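 active = pattern-corrected inhibition of lipid staining of at least 50% with the nuclear-stain viability signal not falling by more than 50%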
SR-BI DiI-HDL act: enhances SR-BI lipid uptake from DiI-HDL | activation, % at 12.5 µM | CHO ldlA[mSR-BI] cells, DiI-HDL uptake fluorescence, 3 h; 100 = double the neutral-control signal | AID 504775 | 320,000 tested, 0.096% active;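 active = mean replicate activation of at least 60% and every replicate at or above 60%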
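System: CHO ldlA[mSR-BI] cells / Medium: HEPES-buffered (25 mM, pH 7.4) F12 plus 0.5% BSA / Probe or stimulus: labelled HDL, 10 µg/mL / Doses: single compound concentration, delivered by pin transfer / Schedule: 3 h, 37 °C / Measured by: DiI fluorescence, bottom read / Measure: cell-associated DiI fluorescence as measure of HDL uptake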
A number is an active result; – = inactive; ? = inconclusive; · = no result given.

SMILES | Vif inh | SR-BI DiI inh | Bfl-1 A1 inh | TAG inh | SR-BI DiI-HDL act
Cc1ccc(NC(=S)N(CCN2CCCCC2)Cc2ccco2)cc1Cl | – | – | – | – | –
O=C(N/N=C/c1cc(Cl)ccc1O)C(=O)Nc1ccccc1OC(F)(F)C(F)F | – | 119 | – | · | –
CC(=O)c1c(C)[nH]c(C(=O)OCc2csc(CC(=O)Nc3ccccc3C)n2)c1C | – | 73 | – | – | –
CCOc1cc(NC(=S)NCC2CCCO2)c(OCC)cc1NC(=O)c1ccc(OC)cc1 (configuration not stated) | – | – | – | · | –
Cc1cc(C)c(C)c(C(=O)CSc2nnc(-c3ccc4[nH]c(C)c(C)c4c3)o2)c1C | – | 84 | – | · | –
COC(=O)c1cc(Cl)c(NC(=O)c2cc3ccccc3o2)cc1OC | 63 | – | – | – | –
O=C(CSc1nc(-c2ccccc2)cc(C(F)(F)F)n1)NCc1ccco1 | – | – | – | · | –
COc1ccc(CCC(=O)Nc2c(-c3ccc(N(C)C)cc3)[nH][nH]c2=O)cc1 | – | · | · | · | ·
CCOc1ccc(C(=O)n2cc(C(=O)OC)c3ccccc32)cc1OCC | – | 81 | – | · | –
COC(=O)C1=C(C)N(Cc2ccco2)C(=O)/C1=C\c1ccc(N(C)C)cc1 | 71 | – | – | · | –
NC(=O)c1c(NC(=O)COC(=O)c2ccc(S(=O)(=O)Nc3ccccc3)cc2)sc2c1CCCC2 | – | 95 | – | – | –
O=C(CN(Cc1ccco1)C(=O)Cn1nnc(-c2ccc(F)cc2)n1)NC1CCCC1 | · | – | – | · | –
CCc1ccc(CCC(=O)Nc2sc3c(c2C#N)CCCC3)o1 | – | – | – | · | –
CCOc1cc(Br)cc(/C=N/NC(=O)c2cccnc2)c1O | – | 80.3 | – | · | –
CCOC(=O)c1c(C)[nH]c(C(=O)COC(=O)c2ccc(N3CCCC3=O)cc2)c1C | – | – | – | – | 62.8
CC(Oc1ccccc1Cl)C(=O)N(Cc1cccs1)C1CCS(=O)(=O)C1 (configuration not stated) | – | – | · | – | –
O=C(N/N=C/c1cc(Br)ccc1O)C(=O)Nc1ccccc1OC(F)(F)C(F)F | · | 129 | – | · | –
COc1cccc(-c2c(C#N)c(SC)nc3cc(C)nn23)c1 | – | – | – | – | –
CCOc1ccccc1/C=C/c1onc(C)c1S(=O)(=O)N1CCC(C(=O)NC(C)C)CC1 | – | – | – | · | –
Cc1ccc(Nc2nc3ccccc3nc2Nc2c(C)n(C)n(-c3ccccc3)c2=O)cc1 | – | 92 | – | · | –
O=C(CSc1nnc(-c2ccncc2)s1)Nc1ccc(Cl)c(C(=O)O)c1 | 54 | · | – | · | ·
COc1ccc(-c2nc(CS(=O)(=O)CC(=O)NCCc3ccccc3)c(C)o2)cc1 | 56 | – | – | · | –
O=C(c1ccncc1)N1CCN(c2cc(-c3ccccc3)nc3cc(-c4cccc(Cl)c4)nn23)CC1 | – | · | · | – | ·
COc1ccc(-c2c/c(=N\c3nc(-c4ccccc4)c(C)s3)c3ccccc3o2)cc1O | – | 80 | – | · | –
Cc1ccc2c(c1)c1ccc3c(c1n2C)C(=O)C=CC3=O | – | 71 | · | · | –
SMILES | Vif inh | SR-BI DiI inh | Bfl-1 A1 inh | TAG inh | SR-BI DiI-HDL act
COc1ccc(C(=O)NCc2c(C)oc(C)c2C(=O)O)cc1 | – | – | – | – | –
CC(C)(C)c1ccc(C(=O)NCCCNC(=O)c2ccco2)cc1 | – | – | – | · | –
CCC1CCC/C1=N\NC(=O)c1ccccc1C (configuration not stated) | – | – | – | – | –
C=CCN1C(=O)/C(=C2/Sc3ccccc3N2CC)SC1=S | 84.7 | – | – | – | –
CC(C)c1ccc(CC(=O)N2CCC2(C)C(=O)NS(=O)(=O)c2cccc(C#N)c2)cc1 (configuration not stated) | – | · | · | – | ·
CCn1c(C(=O)OC)cc2c1ccn2-c1ccc(F)cc1 | · | 78 | – | – | –
Cc1cc(C)cc(C(=O)OCC(=O)NC2CCCC2)c1 | – | – | – | · | –
S=C(NN=C(c1ccccc1)c1ccccn1)N(Cc1ccccn1)Cc1ccccn1 | – | – | · | 62 | –
N=c1c(S(=O)(=O)c2ccc(Br)cc2)cc2c(=O)n3ccccc3nc2n1Cc1ccccc1 | – | – | – | · | –
CCN(C[C@H]1N[C@@](Cc2ccccc2)(C(=O)OC)[C@H]2C(=O)N(C)C(=O)[C@@H]12)S(=O)(=O)c1ccc(OC)cc1 | · | – | – | – | –
CC1=C(C(=O)Nc2ccccc2C(=O)N2CCN(c3ccccc3)CC2)SCCO1 | – | · | · | – | ·
Cc1ccc(NC(=O)NNC(=O)C2CCN(Cc3ccc(F)cc3Cl)CC2)cc1 | · | – | – | – | –
COC(=O)c1ccc(SCC(=O)NC2CCCC2)c([N+](=O)[O-])c1 | ? | – | ? | · | –
Cc1ccc(N2CC(C(=O)Nc3c(C)n(C)n(-c4ccccc4)c3=O)CC2=O)cc1 (configuration not stated) | – | – | – | – | –
COc1cccc(NC(=O)N2CCCC2C(=O)NC2CCCC2)c1 (configuration not stated) | – | – | – | · | –
COc1ccc([C@H]2CC(=O)C=C(/C=C/c3ccccc3)C2)cc1OC | – | – | – | · | –
COC(=O)c1ccc(SC2CCCCC2)c([N+](=O)[O-])c1 | 125 | – | – | – | –
Cc1ccc(S(=O)(=O)N2CCN(C(=O)CNC(=O)c3ccc(Br)o3)CC2)cc1 | – | – | – | – | –
CCN(CC)C(=O)c1sc2nc(N3CCOCC3)c3c(c2c1N)CCCC3 | – | – | – | – | –
OCCO | 55.2 | – | · | · | –
CCOC(=O)C1=C(C)NC(=S)NC1c1ccc(OCC(=O)N2CCCCC2)cc1 (configuration not stated) | – | 73 | – | · | –
O=C(Nc1ccccc1)C1=C[C@@H](C2CCCCC2)C[C@@H](OCCCCO)O1 | 68.8 | – | – | – | –
CC(NC(=O)c1ccccc1NC(=O)c1ccccc1)C(=O)N1CCOCC1 (configuration not stated) | – | – | – | · | –
COc1ccccc1NC(=O)c1ccccc1C(=O)N(C)Cc1ccccc1 | – | – | – | – | –
CCCOc1ccc(NC(=O)C2CC(=O)N(C)C(=Nc3cccc(OC)c3)S2)cc1 (configuration not stated) | – | – | – | · | –
COc1ccc(C2CC(c3ccccc3)=NN2C(=O)COC(=O)C2(C)CC2(Cl)Cl)cc1 (configuration not stated) | – | – | – | – | –
COc1ccccc1C(=O)NC(=S)Nc1ccccc1N1CCCC1 | – | 75 | – | – | –
Cc1c(Nc2nc3ccccc3nc2NS(=O)(=O)c2cccc(Cl)c2)c(=O)n(-c2ccccc2)n1C | – | – | ? | · | –
